Measured values collected from several papers.
Target: Histamine H3 receptor (HRH3, Homo sapiens, UniProt Q9Y5N1)

SMILES	read-out	technique	concentration	inhibition
CN(CCN1CCC(OC(=O)Nc2ccccc2-c2ccccc2)CC1)C(=O)c1ccc(CN2CCC(C(N)=O)CC2)cc1	ligand displacement	radioligand	1 µM	72%
Cc1c(N2CCNCC2)nc2ccc(Br)cc2c1C(=O)NC[C@H](CCC(=O)O)c1ccccc1Cl	ligand displacement		10 µM	16.9%
C[C@H](C(=O)N[C@H]1COc2ccccc2[C@@H]1S(C)(=O)=O)c1ccc(F)cc1	cell-free assay		10 µM	1%
COCc1c(-c2cc3cc(C)cc(OC)c3s2)c2c(N)ncnn2c1CN1CCNC(=O)C1	ligand displacement	radioligand	10 µM	-8%
c1ccc(C(NCCNC(c2ccccc2)c2ccccc2)c2ccccc2)cc1	cell-free assay		10 µM	1%
N#CC1(c2ccccn2)CCN(Cc2cc(C(=O)O)c(=O)n3ccccc23)CC1	cell-free assay		10 µM	4.08%
CC(C)N1CCC[C@H]1CNC(=O)c1cn(C2CCCC2)c(=O)c2c1c1ccccc1n2C	ligand displacement	radioligand	10 µM	26%
O=C(Nc1cccnn1)N1CCN([C@@H]2CCOc3cc(C(F)(F)F)ccc32)CC1	cell-free assay		20 µM	11%
